Experimental data as given in ChEMBL document CHEMBL4342502, “Synthesis and Antichlamydial Activity of Molecules Based on Dysregulators of Cylindrical Proteases” (J Med Chem, 2020).
Active and inactive are the calls of the source. The rule behind the calls is not given here.

Key:
Chlamydia trachomatis [1] = assay: (§1) Bacteriostatic activity against Chlamydia trachomatis Serovar LGV-L2 infected in Hep2 cells assessed as reduction of inclusion size at 50 ug/ml treated at 8 hrs post infection and incubated for 16 hrs followed by compound washout and further incubated for 24 hrs by immunofluorescence staining based microscopic assay; type: functional, organism-based
Summary of the method: (§2)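 Medium was then removed, wells washed three times with Hanks' balanced salt solution, and compound-free medium added; incubation continued 24 h. Read-out by IFU re-infection and anti-MOMP immunofluorescence, as in the IFU protocol.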

Chlamydia trachomatis [2] = assay: (§3) Anti-chlamydial activity against Chlamydia trachomatis Serovar LGV-L2 infected in Hep2 cells assessed as reduction in chlamydial inclusion growth by measuring appearance of small and irregular inclusions at 12.5 ug/ml treated at 8 hrs post-infection and 24 hrs later re-infecting fresh Hep2 cells monolayer with infected cells and measured at 24 hrs post re-infection by immunofluorescence staining based microscopy analysis relative to control; type: functional; conditions: Serovar LGV-L2, HEp-2
Summary of the method: (§4)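 HEp-2 cells in DMEM with 10% FBS, infected with C. trachomatis L2 at MOI 1. Compounds added 8 hpi in triplicate; DMSO stocks at 50 mg/mL. At 24 hpi lysates collected in sucrose storage medium, frozen at −80 °C, and used to infect fresh HEp-2 monolayers in 10-fold dilutions. After 24 h, stained with goat anti-MOMP and Alexa488 secondary. Inclusions counted in 15 fields at 20x; IFU = mean count per field corrected for dilution.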

Chlamydia trachomatis [3] = assay: as §1, with “Anti-chlamydial activity” for “Bacteriostatic activity”, “reduction in chlamydial” for “reduction of”, “inclusion yield” for “inclusion size”, “for 48” for “for 24”; type: functional, organism-based
Chlamydia trachomatis [4] = assay: Activation of recombinant Chlamydia trachomatis Serovar LGV-L2 C-terminal 6xhis-tagged ClpP1/ClpP2 dimer expressed in Escherichia coli assessed as induction of casein degradation at 0.1 to 1 uM using FITC-labelled casein as substrate pretreated with enzyme for 30 mins followed by substrate addition and measured every 3 mins for 3 hrs in presence of AAA+ chaperone by fluorescence based tecan-plate reader assay
Chlamydia trachomatis [5] = assay: as §1, with “Anti-chlamydial activity” for “Bacteriostatic activity”, “reduction in chlamydial” for “reduction of”, “inclusion yield” for “inclusion size”; type: functional, organism-based; summary of the method: as §2
Chlamydia trachomatis [6] = assay: as §3, with “chlamydial” for “chlamydial inclusion”, “decrease in inclusion forming units” for “appearance of small and irregular inclusions”, “5.2 to 50” for “12.5”, “analysis” for “analysis relative to control”; type: functional, organism-based; summary of the method: as §4

With `CC(C)(C(=O)N1CCN(Cc2ccc(Cl)cc2)CC1)S(=O)(=O)c1ccc(C(F)(F)F)cn1` the inhibition (Chlamydia trachomatis [1]) was “Active”, the inhibition at 12.5 µg/mL (Chlamydia trachomatis [2]) was 60% and the inhibition (Chlamydia trachomatis [3]) was “inactive”. For the same molecule, the Activity (Chlamydia trachomatis [4]) was “inactive”, the inhibition (Chlamydia trachomatis [5]) was “inactive” and the inhibition (Chlamydia trachomatis [6]) was “Active”.
